WNV protease inh: WNV NS2B-NS3 proteinase inhibition | P06935 | WNV NS2B-NS3 protease, fluorogenic substrate Ex360/Em465; active compounds read low | z-score (test concentration not listed) | 65,000 compounds, 0.18% hits; in the data active = z-score below about -3
M1 agonist: activates the M1 muscarinic receptor | CHO-M1 cells, Fluo-4 calcium fluorescence, agonist mode; active compounds read high | AID 626 | B-score at 10 µM | 64,000 compounds, 3% hits;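 active = fluorescence rise, raw or as B-score row- and column-corrected plate score, outside the 99.7% band of its plate's samples, either direction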
Ecoli tolC: blocks growth of E. coli BW25113 tolC mutant. OD615. growth inhibition, % at 10 µM (by protocol). 65,000 compounds, 2.2% hits. AID 573;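 active = growth inhibition at or above a cutoff equal to the mean over every tested compound plus 3 SD, cut at about 60% in these data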;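 also: growth measured after 20 h incubation at 37 °C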
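Test system: E. coli BW25113 ΔtolC::kan bacteria | Medium: Kanamycin-containing LB broth (50 µg/mL) | Dosing: One dose of 10 µM final | Times: 20 h incubation with compound, 37 °C | Detection: Optical density read at 615 nm | Read-out basis: Percent growth inhibition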
AP complement: orthogonal test for alternative complement pathway inhibitors; Human serum alternative complement pathway, LPS-coated ELISA, C3 deposition; tested in compound mixtures; inhibition, % at 5 µM; 62,000 compounds, 0.08% hits;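 active = inhibition above 30% in each of the two pooled mixtures holding the compound, so the lower value exceeds 30%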;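 also: 0% = serum in Mg-EGTA without compound and 100% = EDTA serum blank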
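Test system – human serum alternative complement pathway, C3 deposition on LPS-coated wells · Buffer or medium – diluted human serum in Mg2+-EGTA GVB++ · Compound dosing – 5 µM each compound, pools of ten, 50 µM per pool · Schedule – 1 h serum-compound exposure at 37 °C · Measured by – Anti-C3 ELISA, OD 450 nm · Read-out basis – percent inhibition of C3 deposition onto LPS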
M1 antag: blocks the rat M1 muscarinic receptor response to acetylcholine; B-score at 10 µM; AID 628; 64,000 compounds, 3.4% hits; P08482; CHO-M1 cells, Fluo-4 calcium, ACh EC80 antagonist mode; active compounds read low;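 active = calcium fluorescence response, raw or row-and-column corrected B-score, differing from the plate sample mean either way at a set confidence level, mostly lower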
Target sequence (P08482 whole entry, looked up): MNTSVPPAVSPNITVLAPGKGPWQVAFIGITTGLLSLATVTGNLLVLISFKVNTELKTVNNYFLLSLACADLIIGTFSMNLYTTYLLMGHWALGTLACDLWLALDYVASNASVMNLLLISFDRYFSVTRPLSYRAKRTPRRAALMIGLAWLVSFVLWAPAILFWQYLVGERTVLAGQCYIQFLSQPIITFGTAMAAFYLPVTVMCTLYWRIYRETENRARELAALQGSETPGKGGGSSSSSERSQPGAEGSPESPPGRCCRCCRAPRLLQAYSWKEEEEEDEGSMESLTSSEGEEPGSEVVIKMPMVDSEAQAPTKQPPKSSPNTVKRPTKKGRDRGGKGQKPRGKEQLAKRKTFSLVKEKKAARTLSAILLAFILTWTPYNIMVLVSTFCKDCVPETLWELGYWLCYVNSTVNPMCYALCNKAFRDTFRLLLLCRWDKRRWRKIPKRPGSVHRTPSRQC
Ecoli WT expand: E. coli BW25113 growth inhibition, expanded screen | 98,000 compounds, 0.15% hits | OD600 absorbance | growth inhibition, % at 100 µM;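 active = growth inhibition above about 50% at one test dose, limit read from the data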;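 also: growth measured after 20 h incubation at 37 °C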
The depositor's hits bear a star. In the library only some 5.2% were active in any assay of this set; here they are far more common.

What do the screens show for `CCN(CC)c1ccc(NC(=O)CN2C(=O)CSc3ncccc32)c(C)c1`?
WNV protease inh: -1.3; M1 agonist: -1.7; Ecoli tolC: -11; AP complement: 5; M1 antag: -0.012; Ecoli WT expand: 0

What do the screens show for `CCC(=O)NC(=S)NNC(=O)c1ccc(OC)cc1`?
Ecoli WT expand: 75*

Results for Cc1ccc(C(C)C)c(OCCNc2nc3c(c(=O)n(C)c(=O)n3C)n2C)c1 ?
WNV protease inh: 0.69; M1 agonist: 0.98; Ecoli tolC: 12; M1 antag: -0.015

How did Cc1ccc(Cn2ccc(NC(=O)c3cc(CC(C)C)on3)n2)cc1 do in these assays?
WNV protease inh: 0.04; M1 agonist: 0.34; Ecoli tolC: 72*; AP complement: 5; M1 antag: -0.6; Ecoli WT expand: -6

What do the screens show for `Cc1cc2cc(C)c3nnc(SCC(=O)N4CCc5ccccc54)n3c2cc1C`?
Ecoli WT expand: -6

How did Cc1cc2nc(NC3=NCN(Cc4cccnc4)CN3)nc(C)c2cc1C do in these assays?
WNV protease inh: 1.3; M1 agonist: 0.54; Ecoli tolC: -3; AP complement: 16; M1 antag: -3.2*

Results for Cn1c(=O)n(CCCOc2ccc(Br)cc2)c2ccccc21 ?
WNV protease inh: 0.38; M1 agonist: 0.32; Ecoli tolC: 100*; AP complement: -1; M1 antag: -0.32; Ecoli WT expand: -4

Results for S=C1SCN(Cc2ccccn2)CN1Cc1ccco1 ?
WNV protease inh: -0.43; M1 agonist: -0.34; Ecoli tolC: 21; AP complement: 4; M1 antag: 0.65; Ecoli WT expand: 71*

How did Cc1ccccc1NCCNc1ccccc1C do in these assays?
Ecoli WT expand: 9

How did Cc1ccc(C(=O)Nc2cccc(C(=O)NCc3ccccc3)c2)o1 do in these assays?
WNV protease inh: -0.44; M1 agonist: 3.1*; Ecoli tolC: 18; AP complement: 1; M1 antag: -0.41; Ecoli WT expand: 0

Results for COc1ccc(OC)c(Nc2nc(-c3cccs3)cs2)c1 ?
WNV protease inh: -0.6; M1 agonist: -0.0009; Ecoli tolC: 61*; AP complement: 12; M1 antag: 0.031; Ecoli WT expand: -17

Results for CCOc1ccc(NC2c3ccccc3C(=O)N2Cc2ccc3c(c2)OCO3)cc1 (stereo not given) ?
Ecoli WT expand: -22

What do the screens show for `O=C(CSc1ncnc2nc[nH]c12)NCCc1ccccc1`?
WNV protease inh: 0.13; M1 agonist: -0.52; Ecoli tolC: -13; AP complement: 4; M1 antag: 0.079; Ecoli WT expand: 4

How did COc1ccc(C(=O)NNC(=S)NC(=O)c2ccco2)cc1 do in these assays?
Ecoli WT expand: 80*

Results for CCn1c(N)c(C(=O)Nc2ccccc2C(=O)OC)sc1=S ?
WNV protease inh: 0.93; M1 agonist: 0.2; Ecoli tolC: -14; AP complement: 5; M1 antag: -0.45; Ecoli WT expand: -6

How did Cc1nc2c(C(=O)NCc3ccc4c(c3)OCO4)c[nH]n2c(=O)c1Cl do in these assays?
WNV protease inh: 0.69; M1 agonist: -0.044; Ecoli tolC: 23; AP complement: 0; M1 antag: -0.36; Ecoli WT expand: -11

How did c1ccc(-c2noc(-c3cccc4ccccc34)n2)cc1 do in these assays?
WNV protease inh: 2.1; M1 agonist: -2.3; Ecoli tolC: 70*; AP complement: -19; M1 antag: 0.82; Ecoli WT expand: 2

What do the screens show for `COCCn1nnnc1C(C(C)C)N(Cc1cccnc1)Cc1cc2cc(OC)ccc2[nH]c1=O` (stereo not given)?
WNV protease inh: 0.17; M1 agonist: -0.064; Ecoli tolC: -5; AP complement: 21; M1 antag: 0.95; Ecoli WT expand: 8

How did COc1ccc2nc(SCC(=O)N(C)C3CCCCC3)c(C#N)cc2c1 do in these assays?
WNV protease inh: 0.7; M1 agonist: -0.27; Ecoli tolC: 63*; AP complement: 4; M1 antag: 0.053; Ecoli WT expand: -9
